Vif inh: HIV Vif inhibition | inhibition, % at 7.49 µM | actives 0.35% (n = 340,000) | HEK293T cells, Vif self-association by quenched fluorescence, imaging, 24 h; in the data active = inhibition above about 50%, passing the limit was not always enough; inconclusive = no clear call, values can overlap the other calls; inactive = below about 31%
MITF act: increases MITF-driven TRPM1 promoter luciferase signal; activation, % at 12.5 µM; actives 0.75% (n = 300,000); SK-MEL-5 TRPM1-promoter luciferase, 24 h; % of positive control, neutral wells = 0;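 active = mean activation of at least 80% with every replicate also reaching 80%; inconclusive = mean reaches 80% but some replicate falls short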
esBAF inh: inhibitors of esBAF chromatin remodeling in mouse ES cells | actives 2% (n = 350,000) | reporter increase, % at 12.5 µM | Bmi1-luciferase knock-in reporter, 24 h; 100% = twice the neutral-well signal; in the data active = activation above about 40%; inconclusive = no clear call, values can overlap the other calls;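 also: a rise in the Bmi1 reporter signal indicates esBAF inhibition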
Xi reactivation: activators of X-chromosome reactivation in mouse fibroblasts. XiGFP mouse fibroblasts, % GFP-positive cells imaging, 3 d; cells co-treated with 5-aza-dC sensitizer; scaled so ellipticine positive control = 100%. activation, % at 7.58 µM. actives 0.055% (n = 360,000);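 active = mean normalized replicate activation at least 10% and every replicate at or above 10%; inconclusive = only one of the two criteria met; inactive = mean below 10% and not all replicates reach 10%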
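Material: SV40-immortalized XiGFP fibroblast cells, line 68-5-11 | Buffer or medium: DMEM containing 5-aza-dC | Dosing: One concentration, pinned | Times: 3 d treatment, 15 min room-temperature fixation | Controls: Ellipticine 6 µM positive control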
Wnt bcat act: activates Wnt/beta-catenin signaling in a reporter cell assay | AID 743398 | activator, plate reader | activation, % at 9.35 µM | actives 1.2% (n = 300,000); in the data active = activation above about 30%, passing the limit was not always enough; inconclusive = no clear call, values can overlap the other calls
Of the large screens only hits and unclear results are named; the others gave an inactive call. Hits are enriched below; roughly 2.6% of the tested compounds scored in any of these assays.

O=C(Nc1ccc2oc(-c3cccnc3)nc2c1)c1cccnc1	none (no result: MITF act, Xi reactivation)
COC(=O)C(C)N1C(=O)S/C(=C\c2ccc(-c3ccc(C(=O)O)cc3C)o2)C1=O (centres undefined)	esBAF inh 71
C[C@H]1CN([C@@H](C)CO)S(=O)(=O)c2ccc(-c3cccc(C#N)c3)cc2O[C@@H]1CN(C)C(=O)Nc1cc(F)ccc1F	none (no result: Vif inh, MITF act, Wnt bcat act)
CN(C)CCCNC(=O)C[C@@H]1CC[C@@H]2[C@@H](COc3ccc(NC(=O)c4ccccc4F)cc3C(=O)N2C)O1	none (no result: Vif inh, MITF act, Wnt bcat act)
COc1ccc2c3c(n(C)c2c1)[C@H](CO)N(C(=O)C1CC1)CC31CCN(C(=O)C2CCOCC2)CC1	none (no result: Vif inh, MITF act, esBAF inh, Wnt bcat act)
COc1ccc(NC(=O)Nc2ccc3c(c2)C(=O)N([C@@H](C)CO)C[C@H](C)[C@@H](CN(C)C(=O)Cc2ccccc2)OCCCC[C@@H](C)O3)cc1	none (no result: Vif inh, MITF act, Wnt bcat act)
Cc1sc2c(c1C)C(=O)/C(=C\Nc1ccncc1)S(=O)(=O)N2C	Wnt bcat act 44 (no result: MITF act, esBAF inh)
Cc1cccc(C#CC2=CC(=O)CC(C)(C)C2)c1	none (no result: MITF act)
O=C(c1ccc(C(=O)N2CCOCC2)s1)N1CCOCC1	none (no result: Xi reactivation)
O=C(N[C@H]1CC[C@@H](CCNC(=O)c2ccccc2F)O[C@H]1CO)c1ccc2c(c1)OCO2	none (no result: Vif inh, MITF act, Wnt bcat act)
CCNC(=O)C[C@H]1C=C[C@H](NC(=O)C2CCC2)[C@H](CO)O1	none (no result: Vif inh, MITF act, Wnt bcat act)
COC(=O)C1C(=O)c2c([nH]c(C(=O)OC3CCCC3C)c2C)CC1C (centres undefined)	MITF act 98.7, esBAF inh 73.5
O=C(Nc1ccccc1F)N[C@@H]1CC[C@@H](CCNC(=O)C2CCOCC2)O[C@@H]1CO	none (no result: Vif inh, MITF act, Wnt bcat act)
CCOC(=O)c1cnc2cc(-c3ccc(Cl)cc3)nn2c1N	MITF act 149.3, esBAF inh 67.5 (no result: Xi reactivation)
COc1ccccc1-c1cnc2c(c1)C(=O)N([C@@H](C)CO)C[C@@H](C)[C@H](CN(C)C(=O)c1ccncc1)O2	none (no result: Vif inh, MITF act, Wnt bcat act)
C[C@H](NC(=O)[C@@H]1[C@@H](CO)[C@@H]2Cn3c(ccc(-c4ccncc4)c3=O)[C@H]1N2C)c1ccccc1	none (no result: Vif inh, MITF act, Wnt bcat act)
CCOC(=O)C1(Cc2cccc(OC)c2)CCCN(C(=O)CCN2CCCO2)C1 (centres undefined)	esBAF inh 68
Cc1noc(C)c1S(=O)(=O)N(C)C[C@@H]1OCCCC[C@@H](C)Oc2ccc(NS(C)(=O)=O)cc2C(=O)N([C@@H](C)CO)C[C@H]1C	none (no result: Vif inh, MITF act, Xi reactivation, Wnt bcat act)
C[C@H]1CN([C@@H](C)CO)S(=O)(=O)c2ccc(-c3ccc(C(=O)N(C)C)cc3)cc2O[C@@H]1CN(C)C(=O)C1CC1	none (no result: Vif inh, MITF act, esBAF inh, Wnt bcat act)
CCOC(=O)c1c(C)oc2c1c(C(c1ccccc1)N1CCOCC1)c(O)c1ccccc12 (centres undefined)	esBAF inh 47, Wnt bcat act 40 (no result: Xi reactivation)
Cc1ccc(N2C(=O)SC(N(CC(=O)O)c3cccc(C)c3)C2=O)cc1 (centres undefined)	Wnt bcat act 41 (no result: Xi reactivation)
Cc1ccc(N=Cc2nc(-c3ccco3)oc2O)cc1	MITF act 104, esBAF inh 48, Wnt bcat act 37 (no result: Xi reactivation)
Cc1ccccc1N1C(=O)c2cccc3c(N(C)CCO)ccc(c23)C1=O	none (no result: Xi reactivation, Wnt bcat act)
COc1ccccc1NC(=O)CCCC(=O)OCC(=O)c1ccc(F)cc1	none (no result: esBAF inh)
CCC(=O)N1[C@@H]2CN(C(=O)Nc3ccccc3Cl)c3ccccc3[C@@H]2[C@@H]1CO	none (no result: Vif inh, MITF act, Wnt bcat act)
COc1ccc(CSc2nc3ccccc3[nH]2)cc1	none (no result: Vif inh, Xi reactivation)
CC(=O)N1CCN(c2ccc(NC(=O)c3cccc(F)c3)cc2)CC1	esBAF inh 54 (no result: MITF act)
C[C@@H]1CCCCO[C@H](CN(C)S(=O)(=O)c2ccc(F)cc2)[C@@H](C)CN([C@@H](C)CO)C(=O)c2cc(NC(=O)Nc3ccc(F)cc3)ccc2O1	none (no result: Vif inh, MITF act, Wnt bcat act)
CCN(CC)C(NC(=O)Cc1ccccc1)C(Cl)(Cl)Cl (centres undefined)	Wnt bcat act 40 (no result: Xi reactivation)
COc1c(OC(C)=O)ccc(/C=C/c2ccc3cccc(OC)c3n2)c1[N+](=O)[O-]	Wnt bcat act 32 (no result: esBAF inh)
COc1ccc(Nc2nc(Nc3ccc(OC)cc3)nc(-n3[nH]c(=O)c(C)c3C)n2)cc1	Vif inh 56.2 (no result: MITF act, Xi reactivation, Wnt bcat act)
Cc1oncc1C(=O)Nc1ccc2ccccc2c1	none
CC(C)C(=O)Nc1ccc(C(=O)c2ccccc2)cc1	esBAF inh 67 (no result: Xi reactivation)
COc1ccccc1NC(=O)c1cc2ccccc2o1	esBAF inh 72 (no result: Xi reactivation, Wnt bcat act)
Cc1nc(NC(=O)c2ccccc2)nc2cc3c(cc12)OCO3	esBAF inh 49
O=[N+]([O-])c1ccccc1/C=C/c1ccc2ccccc2n1	esBAF inh 52
O=C(Nc1ccc2c(c1)OCCO2)C1C(c2ccccc2)=Nc2ccccc2N1C(=O)c1cccnc1 (centres undefined)	Wnt bcat act 50 (no result: Vif inh, MITF act, esBAF inh)
C[C@@H]1CCCCO[C@H](CN(C)C(=O)c2ccncc2)[C@H](C)CN([C@@H](C)CO)C(=O)c2cc(NC(=O)Cc3ccccc3)ccc2O1	none (no result: Vif inh, MITF act, Wnt bcat act)
CC(C)Oc1cc(F)ccc1-c1cc(C(=O)NC2CCCCC2)[nH]n1	none (no result: MITF act)
COc1ccc(CN(C(=O)Cn2nnc(-c3ccc(C)o3)n2)C(C(=O)NCC2CCCO2)c2ccco2)cc1 (centres undefined)	Vif inh 71 (no result: esBAF inh)
Cc1ccc(OCC(=O)Nc2ccc(F)cc2)c([N+](=O)[O-])n1	MITF act 104 (no result: esBAF inh)
CO[C@H]1CN(C)C(=O)c2cc(NC(=O)NC(C)C)ccc2OC[C@H](C)N(Cc2ccc(-c3ccccn3)cc2)C[C@@H]1C	esBAF inh 142 (no result: Vif inh, MITF act, Wnt bcat act)
Cc1cc(C)c2nc(N3CCCC(C(=O)NC4CCCC4)C3)sc2c1 (centres undefined)	esBAF inh 58
O=C(Nc1ccc(Cl)c(S(=O)(=O)N2CCOCC2)c1)c1cc2ccccc2oc1=O	esBAF inh 81.6
O=C(CSc1nc2ccc(NC(=O)c3ccccc3C(=O)O)cc2s1)Nc1ccc(F)c([N+](=O)[O-])c1	Wnt bcat act 35
COc1cc(OC)c(OC)cc1C=Cc1ccc2ccccc2n1	none (no result: MITF act, esBAF inh)
Cc1nc2sc(C(=O)Nc3ccccc3)c(N)c2c(C)c1[N+](=O)[O-]	Wnt bcat act 36 (no result: esBAF inh)
O=C(Nc1ccc(F)cc1)c1ccccc1	MITF act 104, esBAF inh 81 (no result: Xi reactivation)
COc1ccccc1CNC(=O)C1CCCN(c2cnccn2)C1 (centres undefined)	none
CC(=O)c1ccc2noc(-c3ccc(C)cc3)c2c1	none (no result: esBAF inh)
CC(=O)N1CCN(c2ccc(NC(=O)c3ccc([N+](=O)[O-])o3)cc2Cl)CC1	Vif inh 57 (no result: MITF act)
O=C(NCCc1ccccc1)c1ccc(NC(=O)c2cccnc2)cc1	none
CCOC(=O)C1CCCN(C(=O)COc2ccccc2O)C1 (centres undefined)	none (no result: MITF act, Xi reactivation, Wnt bcat act)
CO[C@@H]1CN(C)C(=O)c2cc(NC(=O)c3nc4ccccc4s3)ccc2OC[C@@H](C)N(Cc2cccnc2)C[C@H]1C	esBAF inh 51 (no result: Vif inh, MITF act, Wnt bcat act)
CCC1CCc2sc(C(=O)NCC3CCCO3)cc2C1 (centres undefined)	esBAF inh 66.5, Wnt bcat act 55.5

Screening results (PubChem BioAssay)
